In brackets after ≈: the same amount, converted by molar mass.

One data set has as its system Artemia salina. The data set can be described thus: Cytotoxicity in brine shrimps larvae assessed as mortality after 24 hrs. In kind it is functional. To be noted: read-out: ED50 (the source's name). In a few lines: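 Artemia salina nauplii hatched 38 h under constant aeration in sterile brine (sea salt 38 g/L, pH 8.5 with 1 N NaOH). Ten nauplii per vial were exposed to a range of compound concentrations at 37 °C for 24 h under incandescent light, alongside vehicle-treated controls. Survivors were counted, % lethality was taken from mean survivors versus control, and ED50 came from probit analysis.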

In data set [1] the test system is Rattus norvegicus. The data set can be described thus: Antihyperglycemic activity in po dosed streptozotocin-induced type 2 diabetic Wistar albino rat assessed as reduction in plasma glucose level by glucometer. In kind it is functional, organism-based. In a few lines: (§1)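 Wistar albino rats of either sex, 150–200 g, fasted 16 h. Diabetes induced by nicotinamide 150 mg/kg, then STZ 65 mg/kg in citrate buffer pH 4.5. Glucose confirmed after 48 h. Groups of six. Oral dosing as 0.25% sodium CMC suspension at 10, 30 or 50 mg/kg. Rosiglitazone was the reference. Retro-orbital plasma glucose measured by glucometer before dosing and at 1, 2, 4, 6, 8, 12 and 24 h. Results as mean ± SEM, compared by ANOVA, t-test and Dunnett's test.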

The test system of the next data set is Bacillus subtilis. In words: Antibacterial activity against Bacillus subtilis NCIM 2063 after 24 hrs by NCCLS agar well diffusion method. As to conditions: NCIM 2063, 24 h. In kind it is functional. In a few lines: (§2)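 Nutrient agar seeded with 0.1 mL bacterial suspension (10⁵ CFU/mL in 0.85% saline). 6 mm wells filled with 0.1 mL compound. Plates in triplicate, 37 ± 0.5 °C for 24 h. MIC = lowest concentration giving complete growth inhibition.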
In general terms: Agar diffusion results depend on both activity and mobility in agar.

The subject of a further data set is Bacillus pumilus. The data set can be described thus: Antibacterial activity against Bacillus pumilus NCIM 2327 after 24 hrs by NCCLS agar well diffusion method. It is filed as functional. To be noted: NCIM 2327, 24 h. In a few lines: as §2
The next data set concerns Staphylococcus aureus. The data set can be described thus: Antibacterial activity against Staphylococcus aureus NCIM 2079 after 24 hrs by NCCLS agar well diffusion method. In kind it is functional. As to conditions: NCIM 2079, 24 h. In a few lines:
as §2

A further data set has as its system Micrococcus luteus. In words: Antibacterial activity against Micrococcus luteus NCIM 2155 after 24 hrs by NCCLS agar well diffusion method. To be noted: NCIM 2155, 24 h. In kind it is functional. In a few lines: as §2
The subject of the next data set is Pseudomonas aeruginosa. The data set can be described thus: Antibacterial activity against Pseudomonas aeruginosa NCIM 2036 after 24 hrs by NCCLS agar well diffusion method. It is filed as functional. To be noted: NCIM 2036, 24 h. In a few lines:
as §2

A further data set has as its system Klebsiella pneumoniae. The data set can be described thus: Antibacterial activity against Klebsiella pneumoniae NCIM 5082 after 24 hrs by NCCLS agar well diffusion method. In kind it is functional. As to conditions: NCIM 5082, 24 h. In a few lines: as §2
The subject of a further data set is Escherichia coli. In words: Antibacterial activity against Escherichia coli NCIM 2065 after 24 hrs by NCCLS agar well diffusion method. In kind it is functional. To be noted: NCIM 2065, 24 h. In a few lines: as §2
The test system of the next data set is Proteus vulgaris. The data set can be described thus: Antibacterial activity against Proteus vulgaris NCIM 2813 after 24 hrs by NCCLS agar well diffusion method. It is filed as functional. As to conditions: NCIM 2813, 24 h. In a few lines:
as §2

The next data set relates to Candida albicans. The data set can be described thus: Antifungal activity against Candida albicans NCIM 3102 after 48 hrs by NCCLS agar well diffusion method. In kind it is functional. To be noted: NCIM 3102, 48 h. In a few lines:
(§3)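 Spore suspensions in sterile distilled water adjusted to 10⁶ CFU/mL, 0.1 mL spread on potato-dextrose agar. 6 mm wells received 0.1 mL compound in 1% DMSO (final 16–512 µg/mL). Controls: 1% DMSO and ketoconazole (16 µg/mL). Triplicate plates, 48 h at 28 ± 0.2 °C. MIC = lowest concentration completely inhibiting growth.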

The next data set concerns Aspergillus niger. In words: Antifungal activity against Aspergillus niger NCIM 548 after 48 hrs by NCCLS agar well diffusion method. As to conditions: NCIM 548, 48 h. It is filed as functional. In a few lines: as §3
The test system of another data set is Aspergillus oryzae. The data set can be described thus: Antifungal activity against Aspergillus oryzae NCIM 643 after 48 hrs by NCCLS agar well diffusion method. It is filed as functional. To be noted: NCIM 643, 48 h. In a few lines: as §3
The test system of a further data set is Penicillium chrysogenum. In words: Antifungal activity against Penicillium chrysogenum NCIM 738 after 48 hrs by NCCLS agar well diffusion method. In kind it is functional. To be noted: NCIM 738, 48 h. In a few lines: as §3
Data set [2] can be described thus: Toxicity in mouse assessed as changes in vital functions. It is filed as organism-based. As to conditions: in vivo.
Data set [3] deals with Rattus norvegicus. The data set can be described thus: Antihyperglycemic activity in streptozotocin-induced type 2 diabetic Wistar albino rat assessed as reduction in plasma glucose level at 10 mg/kg, po by glucometer. In kind it is functional. In a few lines: as §1
For data set [4], the system named is Rattus norvegicus. In words: Antihyperglycemic activity in streptozotocin-induced type 2 diabetic Wistar albino rat assessed as reduction in plasma glucose level at 30 mg/kg, po by glucometer. It is filed as functional. In a few lines: as §1
Data set [5] relates to Rattus norvegicus. The data set can be described thus: Antihyperglycemic activity in streptozotocin-induced type 2 diabetic Wistar albino rat assessed as reduction in plasma glucose level at 50 mg/kg, po by glucometer. In kind it is functional. In a few lines:
as §1

Take `O=C1NC(=O)/C(=C/c2ccc(/C=C/C(=O)c3cc(O)ccc3O)cc2)S1`: the EC50 with Artemia salina was found to be 46.7 µg/mL (≈ 127 µM). The Activity entry in the data set with Rattus norvegicus [1] was “Dose-dependent effect”; in the data set on Rattus norvegicus [3] it was 30.74 mg/dL; with Rattus norvegicus [4], 38.86 mg/dL; in the data set with Rattus norvegicus [5] it was 47.73 mg/dL. Also, the MIC in the data set on Bacillus subtilis was 512 µg/mL (≈ 1390 µM); against Bacillus pumilus it was 256 µg/mL (≈ 697 µM); against Staphylococcus aureus, 256 µg/mL (≈ 697 µM); against Micrococcus luteus, 512 µg/mL (≈ 1390 µM); with Pseudomonas aeruginosa, 512 µg/mL (≈ 1390 µM); in the data set with Klebsiella pneumoniae it was 256 µg/mL (≈ 697 µM). Besides, the MIC in the data set with Escherichia coli turned out to be 256 µg/mL (≈ 697 µM); with Proteus vulgaris it was 512 µg/mL (≈ 1390 µM); in the data set with Candida albicans it was 128 µg/mL (≈ 348 µM); in the data set on Aspergillus niger, 256 µg/mL (≈ 697 µM); in the data set with Aspergillus oryzae it was 256 µg/mL (≈ 697 µM); against Penicillium chrysogenum it was 128 µg/mL (≈ 348 µM). In [2], the MTD came out at 2000 mg/kg.
On to `O=C1NC(=O)/C(=C/c2ccc(/C=C/C(=O)c3cccc([N+](=O)[O-])c3)cc2)S1`, for which the EC50 in the data set on Artemia salina stood at 56.1 µg/mL (≈ 147 µM). For the same compound, the Activity entry with Rattus norvegicus [1] was “Dose-dependent effect”; with Rattus norvegicus [3], 11.18 mg/dL; with Rattus norvegicus [4] it was 14.72 mg/dL; with Rattus norvegicus [5], 16.56 mg/dL. For the same compound, the MIC against Bacillus subtilis worked out at 256 µg/mL (≈ 673 µM); in the data set on Bacillus pumilus it was 256 µg/mL (≈ 673 µM); against Staphylococcus aureus, 128 µg/mL (≈ 337 µM); against Micrococcus luteus it was 256 µg/mL (≈ 673 µM); in the data set with Pseudomonas aeruginosa, 128 µg/mL (≈ 337 µM); in the data set on Klebsiella pneumoniae it was 256 µg/mL (≈ 673 µM). In addition, the MIC was 128 µg/mL (≈ 337 µM) with Escherichia coli; 512 µg/mL (≈ 1350 µM) in the data set on Proteus vulgaris; 512 µg/mL (≈ 1350 µM) in the data set on Candida albicans; 256 µg/mL (≈ 673 µM) with Aspergillus niger; 128 µg/mL (≈ 337 µM) against Aspergillus oryzae; 256 µg/mL (≈ 673 µM) against Penicillium chrysogenum. Besides, the MTD in [2] came out at 2000 mg/kg.
Consider `O=C1NC(=O)/C(=C/c2ccc(/C=C/C(=O)c3ccc(Cl)cc3)cc2)S1`, for which the EC50 in the data set on Artemia salina stood at 12.1 µg/mL (≈ 32.6 µM). Also, the Activity result in the data set with Rattus norvegicus [1] is “Dose-dependent effect”; in the data set with Rattus norvegicus [3] it was 26.74 mg/dL; in the data set with Rattus norvegicus [4] it was 32.38 mg/dL; in the data set with Rattus norvegicus [5], 36.17 mg/dL. The MIC against Bacillus subtilis is 32 µg/mL (≈ 86.5 µM); in the data set on Bacillus pumilus, 16 µg/mL (≈ 43.3 µM); in the data set on Staphylococcus aureus, 32 µg/mL (≈ 86.5 µM); in the data set on Micrococcus luteus, 64 µg/mL (≈ 173 µM); in the data set on Pseudomonas aeruginosa it was 32 µg/mL (≈ 86.5 µM); in the data set with Klebsiella pneumoniae, 16 µg/mL (≈ 43.3 µM). Further, the MIC in the data set on Escherichia coli stood at 32 µg/mL (≈ 86.5 µM); in the data set on Proteus vulgaris it was 32 µg/mL (≈ 86.5 µM); in the data set with Candida albicans, 64 µg/mL (≈ 173 µM); against Aspergillus niger, 64 µg/mL (≈ 173 µM); against Aspergillus oryzae, 64 µg/mL (≈ 173 µM); against Penicillium chrysogenum, 64 µg/mL (≈ 173 µM). In addition, the MTD in data set [2] turned out to be 2000 mg/kg.
For the compound `Cc1cccc(C(=O)/C=C/c2ccc(/C=C3\SC(=O)NC3=O)cc2)c1O`, in the data set on Artemia salina, the EC50 was 33.1 µg/mL (≈ 90.6 µM). Further, the Activity result in the data set on Rattus norvegicus [1] was “Dose-dependent effect”; in the data set with Rattus norvegicus [3], 36.76 mg/dL; with Rattus norvegicus [4] it was 43.14 mg/dL; in the data set on Rattus norvegicus [5], 49.99 mg/dL. Also, the MIC against Bacillus subtilis worked out at 64 µg/mL (≈ 175 µM); against Bacillus pumilus, 128 µg/mL (≈ 350 µM); in the data set with Staphylococcus aureus it was 128 µg/mL (≈ 350 µM); against Micrococcus luteus, 512 µg/mL (≈ 1400 µM); against Pseudomonas aeruginosa, 64 µg/mL (≈ 175 µM); with Klebsiella pneumoniae, 64 µg/mL (≈ 175 µM). Moreover, the MIC against Escherichia coli was 64 µg/mL (≈ 175 µM); with Proteus vulgaris, 32 µg/mL (≈ 87.6 µM); with Candida albicans, 64 µg/mL (≈ 175 µM); against Aspergillus niger, 128 µg/mL (≈ 350 µM); in the data set with Aspergillus oryzae it was 128 µg/mL (≈ 350 µM); with Penicillium chrysogenum, 256 µg/mL (≈ 701 µM). Further, the MTD in [2] was 2000 mg/kg.
As to `O=C1NC(=O)/C(=C/c2ccc(/C=C/C(=O)c3cccnc3)cc2)S1`, in the data set with Artemia salina, the EC50 amounted to 31.4 µg/mL (≈ 93.4 µM). Moreover, the Activity entry in the data set with Rattus norvegicus [1] is “Dose-dependent effect”; in the data set with Rattus norvegicus [3], 19.04 mg/dL; in the data set with Rattus norvegicus [4], 27.86 mg/dL; in the data set with Rattus norvegicus [5], 31.81 mg/dL. The MIC with Bacillus subtilis, against Bacillus pumilus, against Staphylococcus aureus, against Micrococcus luteus, with Pseudomonas aeruginosa and with Klebsiella pneumoniae was 128 µg/mL (≈ 381 µM) in each case. Also, the MIC with Escherichia coli was 128 µg/mL (≈ 381 µM); against Proteus vulgaris, 256 µg/mL (≈ 761 µM); in the data set on Candida albicans it was 128 µg/mL (≈ 381 µM); in the data set with Aspergillus niger, 256 µg/mL (≈ 761 µM); against Aspergillus oryzae it was 128 µg/mL (≈ 381 µM); in the data set with Penicillium chrysogenum, 256 µg/mL (≈ 761 µM). For the same compound, the MTD in data set [2] is 2000 mg/kg.
For `O=C1NC(=O)/C(=C/c2ccc(/C=C/C(=O)c3cc(OCc4ccccc4)cc(OCc4ccccc4)c3)cc2)S1`, the EC50 in the data set with Artemia salina was determined as 26.8 µg/mL (≈ 49 µM). Further, the Activity entry with Rattus norvegicus [1] was “Dose-dependent effect”; in the data set on Rattus norvegicus [3], 21.76 mg/dL; in the data set on Rattus norvegicus [4], 26.87 mg/dL; with Rattus norvegicus [5] it was 30.12 mg/dL. In addition, the MIC against Bacillus subtilis, against Bacillus pumilus, in the data set with Staphylococcus aureus, in the data set on Micrococcus luteus, against Pseudomonas aeruginosa and in the data set on Klebsiella pneumoniae was 16 µg/mL (≈ 29.2 µM) each time. In addition, the MIC with Escherichia coli was determined as 32 µg/mL (≈ 58.4 µM); with Proteus vulgaris it was 32 µg/mL (≈ 58.4 µM); against Candida albicans it was 16 µg/mL (≈ 29.2 µM); in the data set on Aspergillus niger, 16 µg/mL (≈ 29.2 µM); against Aspergillus oryzae, 16 µg/mL (≈ 29.2 µM); in the data set on Penicillium chrysogenum it was 16 µg/mL (≈ 29.2 µM). Further, the MTD in [2] turned out to be 2000 mg/kg.

As usually defined, the MIC is the lowest concentration that inhibits growth of the organism.

These data come from ChEMBL document CHEMBL2151038, “Synthesis, characterization and biological evaluation of some novel 2,4-thiazolidinediones as potential cytotoxic, antimicrobial and antihyperglycemic agents” (Bioorg Med Chem Lett, 2012).
